Series [1] can be described thus: Partition coefficient (logP). To be noted: octanol/water. Format: physicochemical.
The test system of series [2] is Rattus norvegicus. The experiment in a line: Tested for inhibition of edema growth in rat. Format: functional. The arrangement: concentration or dose not given beside the values. In outline:
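Carrageenin paw edema in male Wistar rats (120-150 g, 10 per group). Dosing was oral, as 1% suspensions in 0.5% aqueous Na-CMC: phenylacetic acids at 100 mg/kg, aminouracils at 200 mg/kg. Paw volume was read by mercury displacement before and 3 h after injection. Percent inhibition of mean swelling was taken versus control; error <±10%.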

Series [3] deals with Rattus norvegicus. The experiment in a line: Antiulcer activity in rat at the dose of 20 mg/kg administered intraperitoneally. Format: functional. To be noted: ip, route intraperitoneal. In short, it runs like this: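 Pyloric ligation was done under ether on Wistar-King rats (200-250 g, 10 per group) fasted 24 h. Drug was suspended at 10 mg/mL in 0.9% saline with a trace of Tween 80 and given ip at 20 mg/kg; controls received saline. Forestomach ulcers were scored macroscopically 18 h later as an ulcer index. Percent inhibition was taken versus the mean control index; error <±10%.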

As for `O=C(O)Cc1cccc(Br)c1`, the log partition coefficient (logP) – broadly, the decadic logarithm of the partition coefficient of the neutral form, usually between octanol and water – in series [1] turned out to be 2.36. Moreover, the Inhibition (commonly the relative decrease from the control value, in per cent) in the series on Rattus norvegicus [2] stood at 0%. Regarding `Nc1nc(N)nc(-c2cccc(C(F)(F)F)c2)n1`, the lipophilicity (logP) in series [1] came to 2.67. Besides, the inhibition in vivo (in general, the relative decrease from the control value, in per cent) at 20 mg/kg in the series on Rattus norvegicus [3] stood at 81%. The like results for `Nc1nc(N)nc(-c2cc(F)ccc2Br)n1` were, in that order, 1.45 and 78%. The like results for `Nc1nc(N)nc(-c2ccc([N+](=O)[O-])cc2)n1` were, in that order, 1.6 and 41%. The molecule `COc1cc(CC(=O)O)cc(-c2ccc(Cl)cc2Cl)c1` yielded a logP in series [1] of 4.08. Besides, the Inhibition in the series on Rattus norvegicus [2] was 60%.

In series [1], `Nc1nc(N)nc(-c2ccccc2I)n1` registered a logP of 1.41. The inhibition in vivo at 20 mg/kg in the series with Rattus norvegicus [3] is -7%. For the molecule `CCn1c(=O)c(N(C)C)c(C)n(-c2ccccc2)c1=O`, in series [1], the logP came out at 2.29. Further, in the series on Rattus norvegicus [2], the Inhibition stood at 51%. The like results for `COc1cc(CC(=O)O)cc(-c2ccc(Cl)cc2)c1` were, in that order, 3.71 and 66%. Regarding `Nc1nc(N)nc(-c2cccc(Cl)c2)n1`, the logP in series [1] stood at 2.33. Further, the inhibition in vivo at 20 mg/kg in the series with Rattus norvegicus [3] stood at 100%.

In series [1], `Nc1nc(N)nc(-c2c(Cl)cccc2Cl)n1` displayed a lipophilicity (logP) of 1.38. In addition, the inhibition in vivo at 20 mg/kg in the series with Rattus norvegicus [3] stood at 54%. Molecule `Nc1nc(N)nc(-c2cccc(Br)c2)n1` had a logP in series [1] of 2.44. For the same molecule, the inhibition in vivo at 20 mg/kg with Rattus norvegicus [3] was 96%. The like results for `Cc1ccccc1-c1nc(N)nc(N)n1` were, in that order, 1.26 and 28%. The like results for `Nc1nc(N)nc(-c2ccccc2)n1` [BENZOGUANAMINE] were, in that order, 1.36 and 70%. The like results for `Nc1nc(N)nc(-c2cccc(SC(F)(F)F)c2)n1` were, in that order, 3.2 and 87%.

Consider `O=C(O)Cc1cc(O)cc(-c2ccccc2)c1`, for which the logP in series [1] worked out at 2.75. In the series with Rattus norvegicus [2], the Inhibition amounted to 14%. In turn, `Nc1nc(N)nc(-c2cccc([N+](=O)[O-])c2)n1` returned a log partition coefficient (logP) in series [1] of 1.57. Also, in the series with Rattus norvegicus [3], the inhibition in vivo at 20 mg/kg amounted to 85%.

As to `COc1cc(CC(=O)O)cc(-c2ccccc2Cl)c1`, in series [1], the logP is 3.66. For the same molecule, the Inhibition with Rattus norvegicus [2] was 75%. Consider `Nc1nc(N)nc(-c2cc(Cl)ccc2Cl)n1` [IRSOGLADINE], for which the logP in series [1] is 1.97. In the series with Rattus norvegicus [3], the inhibition in vivo at 20 mg/kg stood at 100%. Consider `CCOc1cccc(CC(=O)O)c1`, for which the logP in series [1] turned out to be 1.88. In the series with Rattus norvegicus [2], the Inhibition is reported as 17%.

For the molecule `Nc1nc(N)nc(-c2ccc(Cl)cc2)n1`, in the series on Rattus norvegicus [3], the inhibition in vivo at 20 mg/kg came out at 69%. The molecule `Cc1c(N(C)C)c(=O)[nH]c(=O)n1-c1ccccc1` yielded a logP in series [1] of 1.4. In addition, the Inhibition in the series with Rattus norvegicus [2] is recorded as 35%. In series [1], `COc1ccc(Br)cc1-c1nc(N)nc(N)n1` registered a logP of 1.53. The inhibition in vivo at 20 mg/kg in the series on Rattus norvegicus [3] is 49%.

Take `Nc1nc(N)nc(-c2ccc(Cl)cc2Cl)n1`: in series [1], the logP worked out at 2.07. Besides, the inhibition in vivo at 20 mg/kg with Rattus norvegicus [3] is 100%. The like results for `Nc1nc(N)nc(-c2ccccc2Cl)n1` were, in that order, 1.19 and 36%. In series [1], `Cc1c(N(C)C)c(=O)n(C)c(=O)n1-c1ccc(Cl)cc1` yielded a logP of 2.32. Besides, in the series with Rattus norvegicus [2], the Inhibition was determined as 41%. The like results for `O=C(O)Cc1cccc(Cl)c1` were, in that order, 1.59 and 0%.

`CC(C)Cc1ccc(CC(=O)O)cc1` [IBUFENAC]: the lipophilicity (logP) in series [1] came out at 3.38. Moreover, the Inhibition in the series with Rattus norvegicus [2] turned out to be 32%. `COc1cc(CC(=O)O)cc(-c2ccc(F)cc2)c1` returned a log partition coefficient (logP) in series [1] of 3.5. Besides, the Inhibition in the series on Rattus norvegicus [2] is given as 74%. As for `COc1ccccc1-c1nc(N)nc(N)n1`, the log partition coefficient (logP) in series [1] stood at 0.58. The inhibition in vivo at 20 mg/kg with Rattus norvegicus [3] was determined as 1%. The like results for `Nc1nc(N)nc(-c2ccc(F)cc2)n1` were, in that order, 1.61 and 84%. As to `CCN(CC)c1c(C)n(CC)c(=O)n(-c2ccccc2)c1=O`, the logP in series [1] is 2.2. For the same molecule, in the series on Rattus norvegicus [2], the Inhibition turned out to be 57%.

`COc1cc(CC(=O)O)cc(-c2ccccc2)c1`: the lipophilicity (logP) in series [1] was 3.3. The Inhibition in the series with Rattus norvegicus [2] is listed as 68%. The like results for `COc1cccc(CC(=O)O)c1` were, in that order, 1.45 and -3%. In the case of `CCCNc1c(C)n(-c2ccccc2)c(=O)n(C)c1=O`, the logP in series [1] was found to be 1.7. Moreover, the Inhibition in the series with Rattus norvegicus [2] is listed as 45%. Taken in the same sequence, the figures for `Cc1c(N(C)C)c(=O)n(C)c(=O)n1C` were 0.99 and 37%. Taken in the same sequence, the figures for `COc1cc(CC(=O)O)cc(-c2ccc(C)cc2)c1` were 3.72 and 23%. The like results for `CCCNc1c(C)n(C)c(=O)n(-c2ccccc2)c1=O` were, in that order, 1.2 and 64%. In the case of `C=CCN(CC=C)c1c(C)n(-c2ccccc2)c(=O)n(C)c1=O`, the logP in series [1] is 2.59. For the same molecule, the Inhibition with Rattus norvegicus [2] is 46%. Taken in the same sequence, the figures for `Cc1cc(CC(=O)O)cc(OCC(C)C)c1` were 3.33 and 13%. Taken in the same sequence, the figures for `C=CCn1c(=O)c(N(C)C)c(C)n(-c2ccccc2)c1=O` were 1.98 and 75%. As to `Nc1nc(N)nc(-c2cc(Br)ccc2F)n1`, the logP in series [1] amounted to 1.94. In addition, the inhibition in vivo at 20 mg/kg with Rattus norvegicus [3] is 100%. `COc1cc(CC(=O)O)cc(C2CCCCC2)c1`: the logP in series [1] is 3.66. Moreover, in the series on Rattus norvegicus [2], the Inhibition was determined as 35%.

`Cc1c(N2CCOCC2)c(=O)n(C)c(=O)n1C1CCCCC1` came in with a logP in series [1] of 2.39. Moreover, the Inhibition with Rattus norvegicus [2] stood at 44%. As for `Nc1nc(N)nc(-c2cc(Br)ccc2Cl)n1`, the logP in series [1] amounted to 2.04. In the series with Rattus norvegicus [3], the inhibition in vivo at 20 mg/kg worked out at 86%. In turn, `CCN(CC)c1c(C)n(-c2ccccc2)c(=O)n(C)c1=O` showed a log partition coefficient (logP) in series [1] of 2.19. For the same molecule, in the series with Rattus norvegicus [2], the Inhibition is 46%. `O=C(O)Cc1cc(O)cc(-c2ccc(Cl)cc2)c1` had a lipophilicity (logP) in series [1] of 3.42. Besides, the Inhibition with Rattus norvegicus [2] came out at 14%.

For the molecule `Cc1c(N(C)C)c(=O)n(C)c(=O)n1-c1ccccc1`, the logP in series [1] worked out at 1.19. Further, the Inhibition in the series with Rattus norvegicus [2] is listed as 65%. In turn, `Nc1nc(N)nc(-c2cc(Cl)ccc2F)n1` displayed a logP in series [1] of 1.81. The inhibition in vivo at 20 mg/kg with Rattus norvegicus [3] stood at 89%. The like results for `CCOc1ccccc1-c1nc(N)nc(N)n1` were, in that order, 1.03 and -5%. Taken in the same sequence, the figures for `Nc1nc(N)nc(-c2ccccc2Br)n1` were 1.26 and 26%. The like results for `Cc1ccc(-c2nc(N)nc(N)n2)cc1` were, in that order, 1.92 and 54%. For `COc1ccc(-n2c(C)c(N(C)C)c(=O)n(C)c2=O)cc1`, the log partition coefficient (logP) in series [1] was determined as 1.96. Also, the Inhibition in the series on Rattus norvegicus [2] stood at 41%. Take `COc1cc(CC(=O)O)cc(C(C)C)c1`: the logP in series [1] amounted to 2.75. Moreover, the Inhibition with Rattus norvegicus [2] amounted to 10%. Taken in the same sequence, the figures for `O=C(O)Cc1cccc(F)c1` were 1.59 and 0%. Taken in the same sequence, the figures for `CCN(CC)c1c(C)n(C)c(=O)n(-c2ccccc2)c1=O` were 2.11 and 45%. The like results for `Cc1c(N(C)C)c(=O)n(CCO)c(=O)n1-c1ccccc1` were, in that order, 1.12 and 34%. `Cc1cccc(CC(=O)O)c1` came in with a lipophilicity (logP) in series [1] of 1.89. For the same molecule, the Inhibition in the series with Rattus norvegicus [2] is given as 0%. In the case of `Nc1nc(N)nc(-c2cc(Cl)ccc2Br)n1`, in series [1], the logP was found to be 1.85. The inhibition in vivo at 20 mg/kg with Rattus norvegicus [3] was determined as 81%. For the molecule `Cc1c(NCC(C)C)c(=O)n(-c2ccccc2)c(=O)n1C`, the lipophilicity (logP) in series [1] amounted to 1.48. Moreover, in the series with Rattus norvegicus [2], the Inhibition is reported as 58%. Taken in the same sequence, the figures for `CCCCNc1c(C)n(C)c(=O)n(-c2ccccc2)c1=O` were 1.69 and 48%. The like results for `Cc1c(N(C)C)c(=O)n(-c2ccccc2)c(=O)n1CCO` were, in that order, 0.85 and 31%.

In the case of `Nc1nc(N)nc(-c2cc(Br)ccc2Br)n1`, in series [1], the logP amounted to 2.09. Moreover, in the series with Rattus norvegicus [3], the inhibition in vivo at 20 mg/kg was determined as 43%. Consider `CCN(CC)c1c(C)n(-c2ccccc2)c(=O)n(CC)c1=O`, for which the lipophilicity (logP) in series [1] was 2.78. Also, the Inhibition with Rattus norvegicus [2] stood at 53%. With `CS(=O)(=O)c1cccc(-c2nc(N)nc(N)n2)c1`, the lipophilicity (logP) in series [1] was 0.29. In the series with Rattus norvegicus [3], the inhibition in vivo at 20 mg/kg was -6%. Molecule `COc1ccc(-c2cc(CC(=O)O)cc(OC)c2)cc1` came in with a lipophilicity (logP) in series [1] of 3.28. Besides, the Inhibition in the series with Rattus norvegicus [2] was 13%. Taken in the same sequence, the figures for `O=C(O)Cc1cccc([N+](=O)[O-])c1` were 1.34 and 0%. Molecule `Nc1nc(N)nc(-c2cc(C(F)(F)F)ccc2Cl)n1` displayed a log partition coefficient (logP) in series [1] of 2.27. Besides, in the series on Rattus norvegicus [3], the inhibition in vivo at 20 mg/kg was 51%. The like results for `Nc1nc(N)nc(-c2cccc(F)c2)n1` were, in that order, 1.73 and 70%. The molecule `COc1cc(C)cc(CC(=O)O)c1` returned a lipophilicity (logP) in series [1] of 1.94. Besides, in the series on Rattus norvegicus [2], the Inhibition is listed as 6%.

The molecule `Cc1c(N2CCCC2)c(=O)n(-c2ccccc2)c(=O)n1C` showed a logP in series [1] of 2.26. Also, the Inhibition in the series on Rattus norvegicus [2] is on record as 32%.

In series [1], `Cc1c(N2CCOCC2)c(=O)n(-c2ccccc2)c(=O)n1C` registered a lipophilicity (logP) of 0.69. Also, in the series with Rattus norvegicus [2], the Inhibition came to 35%.

`C=CCn1c(C)c(N(C)C)c(=O)n(-c2ccccc2)c1=O` gave a logP in series [1] of 1.44. Also, in the series with Rattus norvegicus [2], the Inhibition was determined as 54%. On to `Cc1c(N2CCCCC2)c(=O)n(-c2ccccc2)c(=O)n1C`, for which, in series [1], the logP was 2.76. Moreover, the Inhibition in the series on Rattus norvegicus [2] amounted to 27%. In turn, `Cc1c(N(C)C)c(=O)n(-c2ccccc2)c(=O)n1C` yielded a log partition coefficient (logP) in series [1] of 1.3. Further, the Inhibition in the series with Rattus norvegicus [2] came out at 44%. The like results for `CCCCOc1cc(C)cc(CC(=O)O)c1` were, in that order, 3.38 and 3%.
